pIC50: −log10 of the molar value.
Assays:
[1] = Oral bioavailability in Sprague-Dawley rat at 2 mg/kg administered through gavage; format: ADME, organism-based; conditions: in vivo
Rhesus monkey = assay: Decrease in aldosterone level in rhesus monkey plasma at 0.3 mg/kg, iv by LC/MS method; format: functional; conditions: Macaca mulatta
How it was run: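 Plasma aldosterone and 11-deoxycortisol quantified by LC–MS at time points up to 180 min postdose; AUCs over that period calculated and compared with baseline.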

[2] = biological target: T1, Cytochrome P450 11B1, mitochondrial (Homo sapiens, UniProt P15538); assay: Inhibition of human CYP11B1 expressed in V79 cells assessed as cortisol level after 3 hrs by HTRF assay in presence of 250 nM 11-deoxycortisol; format: cell-based
T1 sequence (P15538 whole entry): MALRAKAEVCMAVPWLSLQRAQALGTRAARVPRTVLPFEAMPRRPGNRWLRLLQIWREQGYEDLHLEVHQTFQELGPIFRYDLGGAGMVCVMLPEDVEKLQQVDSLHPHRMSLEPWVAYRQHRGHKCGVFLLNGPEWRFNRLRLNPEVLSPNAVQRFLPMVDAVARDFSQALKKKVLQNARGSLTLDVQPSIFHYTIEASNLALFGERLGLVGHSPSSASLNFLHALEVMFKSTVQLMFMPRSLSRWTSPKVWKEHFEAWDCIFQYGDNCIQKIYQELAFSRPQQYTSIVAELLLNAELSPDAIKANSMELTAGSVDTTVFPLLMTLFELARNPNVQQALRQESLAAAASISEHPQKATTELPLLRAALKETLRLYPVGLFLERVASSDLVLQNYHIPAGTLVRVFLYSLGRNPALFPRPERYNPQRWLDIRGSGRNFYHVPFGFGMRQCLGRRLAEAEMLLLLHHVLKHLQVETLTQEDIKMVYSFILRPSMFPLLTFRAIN

Homo sapiens = organism: Homo sapiens; assay: Selectivity index, ratio IC50 for human CYP11B1 to IC50 for human CYP11B2
How it was run: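 Ratio of human CYP11B1 IC50 to human CYP11B2 IC50; each IC50 calculated from n ≥ 2 determinations.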

Aromatase = biological target: T2, Aromatase (Homo sapiens, UniProt P11511); assay: Inhibition of human CYP19
T2 sequence (P11511 whole entry): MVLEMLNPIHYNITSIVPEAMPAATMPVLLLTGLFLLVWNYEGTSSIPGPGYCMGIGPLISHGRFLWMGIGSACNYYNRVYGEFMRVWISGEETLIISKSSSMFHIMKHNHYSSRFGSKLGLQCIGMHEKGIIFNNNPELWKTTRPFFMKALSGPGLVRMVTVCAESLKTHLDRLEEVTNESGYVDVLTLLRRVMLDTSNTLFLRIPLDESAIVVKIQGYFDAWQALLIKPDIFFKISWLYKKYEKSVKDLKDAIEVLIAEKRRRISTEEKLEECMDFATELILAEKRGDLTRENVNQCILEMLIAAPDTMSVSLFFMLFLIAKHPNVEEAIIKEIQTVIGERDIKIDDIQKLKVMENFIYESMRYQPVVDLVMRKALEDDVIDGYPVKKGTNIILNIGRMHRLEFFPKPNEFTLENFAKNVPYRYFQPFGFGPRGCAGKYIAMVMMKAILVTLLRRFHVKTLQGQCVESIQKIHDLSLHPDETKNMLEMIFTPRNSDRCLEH

Cytochrome P450 3A4 = Cytochrome P450 3A4 (Homo sapiens, UniProt P08684); assay: Inhibition of human CYP3A4; format: ADME
Chain of Cytochrome P450 3A4 (P08684 whole entry): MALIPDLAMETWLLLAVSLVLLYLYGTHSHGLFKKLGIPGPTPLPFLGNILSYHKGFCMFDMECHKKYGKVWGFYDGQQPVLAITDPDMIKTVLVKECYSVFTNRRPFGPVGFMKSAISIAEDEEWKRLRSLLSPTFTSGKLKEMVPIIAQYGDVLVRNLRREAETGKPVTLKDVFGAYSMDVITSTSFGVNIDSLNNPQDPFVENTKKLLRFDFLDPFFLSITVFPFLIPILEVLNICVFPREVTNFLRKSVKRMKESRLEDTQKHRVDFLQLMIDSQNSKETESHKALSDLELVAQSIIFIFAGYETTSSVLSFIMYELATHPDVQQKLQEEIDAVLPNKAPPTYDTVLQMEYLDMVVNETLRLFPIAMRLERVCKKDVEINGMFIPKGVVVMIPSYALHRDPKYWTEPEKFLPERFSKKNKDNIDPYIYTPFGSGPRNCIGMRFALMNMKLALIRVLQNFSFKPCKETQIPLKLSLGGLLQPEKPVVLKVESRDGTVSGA

bioavailability [1]: 87%
pIC50 [2]: 5.36
Ratio IC50 (Homo sapiens): 69
pIC50 (Aromatase): < 4.52
pIC50 (Cytochrome P450 3A4): < 4.30
SMILES: Cc1nnc2n1-c1ccc(-c3cncc([C@](C)(O)C(F)(F)F)c3)cc1CC2
inhibition in vivo at 0.3 mg/kg (Rhesus monkey): 71%

Source: ChEMBL document CHEMBL3621164, “Discovery of Triazole CYP11B2 Inhibitors with in Vivo Activity in Rhesus Monkeys” (ACS Med Chem Lett, 2015)
